Assays:
[1] = system: SW-480 colon cancer cells; test: Effect of GLUT1 inhibitors on internalization of BLM-Cy5**; type: cell-based; conditions: pretreatment with different concentrations of inhibitor, 37 °C, 2 h, then 25 μM dye-labeled conjugate 44; 2 s exposure
In short: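 SW480 cells kept in RPMI 1640 with 10% FBS and 1% pen-strep at 37 °C, 5% CO2. Seeded on glass chamber slides at 5000 cells/well for 48 h. At 70% confluence, rinsed with PBS and switched to phenol-red-free RPMI. Pretreated 2 h at 37 °C with cytochalasin B or phloretin, then 25 μM Cy5-labeled conjugate for 1 h at 37 °C. PBS-washed, fixed 5 min in 4% paraformaldehyde, DAPI-mounted, imaged through Cy5 filter with 40× oil objective; cells counted.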

[2] = system: DU145 human prostate cancer cells; test: MTT cytotoxicity assay; type: cell-based; conditions: 24 h incubation, four concentrations, 5% DMSO, MTT read at 560 nm
In short: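 DU145 cells grown in log phase in MEM with 10% FBS and 1% pen-strep. Trypsinized, seeded at 5000 cells/well and incubated 24 h. Medium replaced with compound-containing medium (5% DMSO final) for 24 h. MTT solution (5 mg/mL in PBS, pH 7.4) added for 3 h at 37 °C. Crystals dissolved in DMSO; absorbance read at 560 nm, reference 670 nm. Viability = OD560/[OD560(positive control) − OD560(negative control)], with linear fit.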

[3] = system: supercoiled pSP64 plasmid DNA; test: Relaxation of supercoiled pSP64 plasmid DNA by Fe; type: biochemical; conditions: Fe(II) chelate; pSP64, 50 mM Tris-HCl pH 8.0, 25 °C, 30 min; agarose gel
In short: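 200 ng supercoiled pSP64 treated with freshly prepared Fe2+ (from ferrous ammonium sulfate) plus compound at 2 or 4 μM, in 50 mM Tris-HCl pH 8.0, 25 °C for 30 min. Quenched with glycerol/bromophenol blue loading buffer. Run on 1% agarose gel in 9 mM Tris-borate pH 8.3 with 320 μM Na2EDTA, 96 V for 2 h. Stained 1 h with 0.5 μg/mL ethidium bromide, destained in water, viewed under UV. Cleaved DNA given as percent of total per lane.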

supercoiled DNA = conditions: relative to BLM; cited from earlier work

Molecule	inhibition of BLM-Cy5** (44) binding/uptake [1]	cytotoxicity toward cultured DU145 cells (cell viability, MTT) [2]	extent of double-strand cleavage of plasmid DNA [3]	double-strand DNA cleavage (supercoiled DNA)	potency of supercoiled DNA relaxation, fold less than for BLM (supercoiled DNA)
O=C(CCc1ccc(O)cc1)c1c(O)cc(O)cc1O [phloretin]	substantial and dose-dependent inhibition				
C=C1[C@@H](C)[C@H]2[C@H](Cc3ccccc3)NC(=O)[C@]23OC(=O)/C=C/[C@H](O)CCC[C@@H](C)C/C=C/[C@H]3[C@@H]1O [cytochalasin B]	substantial and dose-dependent inhibition				
bleomycin A5 [BLM A5]		the most potent of the derivatives tested			
deglycobleomycin A5 [deglycoBLM A5]		cytotoxic to DU145 cells but much less so than BLM A5	minimal double-strand cleavage of plasmid DNA	much less double-strand cleavage is apparent	2–3 fold
